Results: ChEMBL document CHEMBL1122937, “[(Aminomethyl)arloxy]acetic acid esters. A new class of high-ceiling diuretics. 3. Variation in the bridge between the aromatic rings to complete mapping of the receptor” (J Med Chem, 1985)
Calls of active or inactive are those of the source. The rule behind the calls is not given here.

Tests used:
[1] = Distribution coefficient in octanol-pH 7.0 phosphate buffer was measured at room temperature; type: physicochemical
[2] = pKa value was evaluated; type: physicochemical
Outline: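 UV absorption spectra were recorded in a buffer series spanning the pH range from fully protonated to fully deprotonated phenolic OH. Absorbance vs pH curves were fit by nonlinear regression, solving for the extinction coefficients of both forms and the pKa. For the amine pKa the buffers were extended to pH 12.0.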

[3] = system: Rattus norvegicus; assay: Natriuretic potency expressed as oral dose necessary to produce an excretion of 2 mequiv of Na+/kg in the rat urine during the 4 hr period after dosing; type: functional
Outline: (§1)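 Rats were dosed orally in dose–response experiments. Urine volume, Na+, K+ and Cl- were measured. ED2 is the oral dose in mg/kg giving excretion of 2 mequiv Na+/kg in urine over the 4 h after dosing.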

[4] = system: Rattus norvegicus; assay: Natriuretic potency expressed as oral dose necessary to produce an excretion of 2 mequiv of Na+/kg in the rat urine during the 4 hr period after dosing; Inactive; type: functional, organism-based; outline: as §1
[5] = system: Rattus norvegicus; assay: Natriuretic potency expressed as oral dose necessary to produce an excretion of 2 mequiv of Na+/kg in the rat urine during the 4 h period after dosing; Inactive.; type: functional, organism-based; outline: as §1

| logD [1] | pKa [2] | Compound | ED2 [3] [mg/kg] | ED2 [4] | ED2 [5] |
| --- | --- | --- | --- | --- | --- |
| 0.3 | 7.34 | CCOC(=O)COc1ccc(C(=O)c2ccc(O)c(CN)c2)cc1 |  |  |  |
| 1.66 | 8.73 | CCOC(=O)COc1ccc(Cc2ccc(O)c(CN)c2)c(Cl)c1Cl.Cl | 7.5 |  |  |
|  |  | CCOC(=O)COc1ccc(Sc2ccc(O)c(CN)c2)c(Cl)c1Cl.Cl | 1 |  |  |
|  |  | CCOC(=O)COc1ccc(-c2ccc(O)c(CN)c2)c(Cl)c1Cl |  | inactive |  |
|  |  | CCOC(=O)COc1ccc2c(-c3ccc(O)c(CN)c3)noc2c1Cl.Cl | 35 |  |  |
| 1.41 | 6.38 | CCOC(=O)COc1ccc(C(=O)c2ccc(O)c(CN)c2)c(Cl)c1Cl.Cl | 2.5 |  |  |
|  |  | CCOC(=O)COc1ccc(C(=O)C(=O)c2ccc(O)c(CN)c2)c(Cl)c1Cl |  | inactive |  |
| 1.82 | 8.55 | CCOC(=O)COc1ccc(Oc2ccc(O)c(CN)c2)c(Cl)c1Cl.Cl | 0.8 |  |  |
|  |  | COC(=O)COc1ccc([S+]([O-])c2ccc(O)c(CN)c2)c(Cl)c1Cl.Cl (stereo unspecified) | 16.3 |  |  |
| 1.25 | 6.67 | CCOC(=O)COc1ccc(S(=O)(=O)c2ccc(O)c(CN)c2)c(Cl)c1Cl |  |  | inactive |
|  |  | CCOC(=O)COc1ccc(COc2ccc(O)c(CN)c2)c(Cl)c1Cl |  | inactive |  |
|  |  | CCOC(=O)COc1ccc(C(=O)Nc2ccc(O)c(CN)c2)c(Cl)c1Cl |  | inactive |  |
